Measurements gathered from unrelated publications.
Protocols differ between the studies behind these lines.
PIK3CA I800L: Phosphatidylinositol 4,5-bisphosphate 3-kinase catalytic subunit alpha isoform (PIK3CA, Homo sapiens, UniProt P42336, I800L)
PIK3CA Q546K: Phosphatidylinositol 4,5-bisphosphate 3-kinase catalytic subunit alpha isoform (PIK3CA, Homo sapiens, UniProt P42336, Q546K)
PIK3CA C420R: Phosphatidylinositol 4,5-bisphosphate 3-kinase catalytic subunit alpha isoform (PIK3CA, Homo sapiens, UniProt P42336, C420R)
PIK3CA E545K: Phosphatidylinositol 4,5-bisphosphate 3-kinase catalytic subunit alpha isoform (PIK3CA, Homo sapiens, UniProt P42336, E545K)
PIK3CA H1047L: Phosphatidylinositol 4,5-bisphosphate 3-kinase catalytic subunit alpha isoform (PIK3CA, Homo sapiens, UniProt P42336, H1047L)
PIK3CA H1047Y: Phosphatidylinositol 4,5-bisphosphate 3-kinase catalytic subunit alpha isoform (PIK3CA, Homo sapiens, UniProt P42336, H1047Y)
PIK3CA M1043I: Phosphatidylinositol 4,5-bisphosphate 3-kinase catalytic subunit alpha isoform (PIK3CA, Homo sapiens, UniProt P42336, M1043I)
PIK3CA: Phosphatidylinositol 4,5-bisphosphate 3-kinase catalytic subunit alpha isoform (PIK3CA, Homo sapiens, UniProt P42336)
PIK3CA E542K: Phosphatidylinositol 4,5-bisphosphate 3-kinase catalytic subunit alpha isoform (PIK3CA, Homo sapiens, UniProt P42336, E542K)
PIK3CA E545A: Phosphatidylinositol 4,5-bisphosphate 3-kinase catalytic subunit alpha isoform (PIK3CA, Homo sapiens, UniProt P42336, E545A)

Structure (SMILES) | target | effect on | technique | tested at | remaining binding [%]
O=C(c1ccc(Nc2ncc(Cl)c(-c3ccc(Cl)s3)n2)cc1)N1CCC(N2CCCC2)CC1 | PIK3CA I800L | binding | competition with immobilised ligand | 1 µM | 92
F[C@@H]1CCN(c2nccc(-c3cnn4ncccc34)n2)C1 | PIK3CA Q546K | binding |  | 1 µM | 55
CNC(=O)[C@@H]1CC[C@@H](n2c(-c3ccc4cnccc4c3)nc3ccc(C(=O)NCc4cccc(C(N)=O)c4)cc32)C1 | PIK3CA C420R | binding | competition with immobilised ligand | 1 µM | 90
CN1CCN(c2ccc(Nc3nccc(-c4cccc([N+](=O)[O-])c4)n3)cc2C(F)(F)F)CC1 | PIK3CA E545K | binding |  | 10 µM | 36
Nc1cnc(N2CCc3cc(S(=O)(=O)Nc4c(F)cc(Cl)cc4F)cc(N4CCCC4=O)c32)nc1 | PIK3CA H1047L | cell-free assay | competition with immobilised ligand | 1 µM | 60
C[C@@H](c1ccc(-n2cnc3c(N)ncnc32)cc1)N1CCc2nn(C)c(Cc3ccccc3)c2C1=O | PIK3CA C420R | binding | competition with immobilised ligand | 0.1 µM | 98
COc1cnc(Nc2cccc(S(N)(=O)=O)c2)nc1N1CCN(c2ccccc2)C(=O)C1 | PIK3CA H1047Y | binding | competition with immobilised ligand | 1 µM | 81
CCC(=O)N[C@H]1CC[C@@H](C(=O)N(C)c2ccc(-c3nc4ccccc4o3)cc2)C1 | PIK3CA C420R | cell-free assay | competition with immobilised ligand | 1 µM | 92
C[C@H]1CCN(c2nccc(-c3cnn4ncccc34)n2)C1 | PIK3CA M1043I | binding |  | 1 µM | 100
O=C(NCCCN1CCOCC1)c1ccc(Nc2nccc(-c3cc4ccccc4s3)n2)cc1 | PIK3CA | binding | competition with immobilised ligand | 1 µM | 93
FC(F)(F)c1ccc2c(c1)nc(-c1cccnc1)n2C1CC1 | PIK3CA M1043I | cell-free assay | competition with immobilised ligand | 1 µM | 100
COc1cnc(Nc2cccc(S(N)(=O)=O)c2)nc1N1CCN(c2ccccc2)CC1 | PIK3CA | binding | competition with immobilised ligand | 1 µM | 98
O=C(NCCCN1CCOCC1)c1ccc(Nc2ncc(Cl)c(-c3ccc(Cl)s3)n2)cc1 | PIK3CA Q546K | binding | competition with immobilised ligand | 1 µM | 100
N[C@H]1CCN(c2nccc(-c3cnn4ncccc34)n2)C1 | PIK3CA E542K | binding |  | 1 µM | 83
C=CC(=O)N1CCC(C(=O)NCC(=O)N2CCN(c3nc(-c4cnc(N)nc4C(F)F)nc(N4CCOCC4)n3)CC2)CC1 | PIK3CA H1047L | binding | competition with immobilised ligand | 1 µM | 0.45
O=C(NCC1CCOCC1)c1n[nH]cc1NC(=O)c1c(F)cccc1F | PIK3CA E545A | binding | competition with immobilised ligand | 1 µM | 100
COc1ncc2cc3ccccc3nc2c1C#N | PIK3CA Q546K | cell-free assay | competition with immobilised ligand | 5 µM | 99

Structure (SMILES) | target | effect on | technique | tested at | remaining binding [%]
Cc1cnc(Nc2ccc(C(=O)N3CCC(N4CCCC4)CC3)cc2)nc1-c1cc2ccccc2s1 | PIK3CA I800L | binding | competition with immobilised ligand | 1 µM | 100
CC(=O)C1=C(C)N(c2cccc(C(F)(F)F)c2)C(=O)N[C@@H]1c1ccc(C#N)nc1 | PIK3CA H1047L | cell-free assay | competition with immobilised ligand | 1 µM | 69
COc1ccnn2ncc(-c3ccnc(N(C)C)n3)c12 | PIK3CA H1047L | binding |  | 1 µM | 76
CN1CCN(c2ccc(Nc3nccc(-c4ccccc4)n3)cc2C(F)(F)F)CC1 | PIK3CA E545K | binding |  | 10 µM | 68
CC1CCCN1c1nccc(-c2cnn3ncccc23)n1 (stereo not drawn) | PIK3CA Q546K | binding |  | 1 µM | 42
O=C(c1ccc(Nc2nccc(-c3cc4ccccc4s3)n2)cc1)N1CCC(N2CCCC2)CC1 | PIK3CA M1043I | binding | competition with immobilised ligand | 1 µM | 81
O=C(Nc1c[nH]nc1C(=O)NC1CCNCC1)c1cc(F)cc(F)c1 | PIK3CA E542K | binding | competition with immobilised ligand | 1 µM | 88
c1cncc(-c2cccc(Nc3nccc(NC4CCCCC4)n3)c2)c1 | PIK3CA I800L | binding | competition with immobilised ligand | 10 µM | 77
CC1=C(C#N)[C@@H](c2ccc3[nH]nc(C)c3c2)C(C#N)=C(c2ccc(Cl)cc2)N1 | PIK3CA E545A | cell-free assay | competition with immobilised ligand | 1 µM | 75.4
CCN1CCN(Cc2ccc(C(=O)Nc3ccc(C)c(Oc4ccc5c(c4)CC(=O)N5)c3)cc2C(F)(F)F)CC1 | PIK3CA M1043I | binding | competition with immobilised ligand | 1 µM | 100
Cc1cc(NC(=O)c2cccc(S(F)(F)(F)(F)F)c2)cc(-n2ccn3nc(-c4cccnc4)cc23)c1 | PIK3CA C420R | cell-free assay | competition with immobilised ligand | 1 µM | 97.1
CN(C)c1ncc(F)c(-c2cnn3ncccc23)n1 | PIK3CA E545A | binding |  | 1 µM | 59
CCc1ccccc1C(=O)Nc1n[nH]c2c(C)c(F)c(C3C(C#N)=C(C)N(C)C(C)=C3C#N)cc12 | PIK3CA H1047Y | cell-free assay | competition with immobilised ligand | 1 µM | 77
Nc1ncc2c(n1)-c1c([nH]c3ccc(C#CC4CC4)cc13)CCCC2 | PIK3CA I800L | binding | competition with immobilised ligand | 1 µM | 81
C[C@H](NC(=O)c1cnc2n1[C@](C)(Cc1ccc(C#N)cc1)C(=O)N2c1cc(Cl)c(F)c(Cl)c1)C(=O)NC1(c2ccccn2)CC1 | PIK3CA C420R | cell-free assay | competition with immobilised ligand | 1 µM | 93
CN(CCCC(F)(F)F)c1nccc(-c2cnn3ncccc23)n1 | PIK3CA Q546K | binding |  | 1 µM | 69
